# Calls of active or inactive are those of the source. The rule behind the calls is not given here.
# Tests used:
# [1] = target: Vascular endothelial growth factor receptor 2 (Danio rerio) (UniProt Q5GIT4); experiment: Mild inhibition of VEGFR2-mediated regenerative angiogenesis in adult zebrafish tail fin vessel at 100 to 500 nM after 3 days by microscopy
# Outline: (§1)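 Adult fins cut at mid-fin level; fish kept in fish water with inhibitor (DMSO stock, final DMSO <0.1%) at 31-33 °C, up to six fish per liter, for 3 dpa. Tg(fli1:EGFP)y1 endothelial signal imaged by fluorescence microscopy, with perfusion shown by intracardiac angiography in the same fish.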
# [2] = target: Vascular endothelial growth factor receptor 2 (Danio rerio) (UniProt Q5GIT4); experiment: Inhibition of VEGFR2-mediated regenerative angiogenesis in adult zebrafish tail fin vessel at 500 to 1000 nM after 3 days by microscopy
# [3] = target: Vascular endothelial growth factor receptor 2 (Danio rerio) (UniProt Q5GIT4); experiment: Inhibition of VEGFR2-mediated regenerative angiogenesis in adult zebrafish tail fin vessel at 100 to 500 nM after 3 days by microscopy; outline: as §1
# [4] = target: Vascular endothelial growth factor receptor 2 (Danio rerio) (UniProt Q5GIT4); experiment: Inhibition of VEGFR2-mediated regenerative angiogenesis in adult zebrafish tail fin vessel at 500 to 1000 nM after 3 days by microscopy; type: tissue-based
# [5] = target: Vascular endothelial growth factor receptor 2 (Danio rerio) (UniProt Q5GIT4); experiment: Inhibition of VEGFR2-mediated regenerative angiogenesis in adult zebrafish tail fin vessel harboring hypomorphic mutation in grlm145 gene assessed as vascularization of newly generated tissues at 100 nM measured on day 3 post treatment by angiography; type: tissue-based; set-up: scale not given: the % may be the effect or the level left
# Outline: (§2)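 Fins of wild-type or mutant adults cut at mid-fin level, then kept 3 dpa in fish water or 100 nM PTK787 at 31-33 °C. Perfusion shown by intracardiac injection of fluorescent lectin or 70-kDa dextran (5 mg ml-1 in Danieau's, pH 7.6). Tissue regrowth and vessel regeneration measured for each fish and given as percentage of vascularization; ANOVA with Tukey tests.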
# [6] = target: Vascular endothelial growth factor receptor 2 (Danio rerio) (UniProt Q5GIT4); experiment: Partial inhibition of VEGFR2-mediated regenerative angiogenesis in adult zebrafish tail fin vessel at 100 nM after 3 days by microscopy; outline: as §1
# [7] = target: Vascular endothelial growth factor receptor 2 (Danio rerio) (UniProt Q5GIT4); experiment: Complete inhibition of VEGFR2-mediated regenerative angiogenesis in adult zebrafish tail fin vessel at 500 nM after 3 days by microscopy; outline: as §1
# [8] = target: Vascular endothelial growth factor receptor 2 (Danio rerio) (UniProt Q5GIT4); experiment: Inhibition of VEGFR2-mediated regenerative angiogenesis in adult zebrafish tail fin distal vessel at 500 nM treated for 3 days post 5 days of amputation period measured on day 5 by angiography
# Outline: (§3)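 Amputated adult Tg(fli1:EGFP)y1 fins recovered at 31-33 °C in fish water or 500 nM inhibitor (final DMSO <0.1%); in washout runs the drug was removed at 3 dpa. The same fish were imaged over several days.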
# [9] = target: Vascular endothelial growth factor receptor 2 (Danio rerio) (UniProt Q5GIT4); experiment: Inhibition of VEGFR2-mediated regenerative angiogenesis in adult zebrafish tail fin proximal vessel at 500 nM treated for 3 days post 5 days of amputation period measured on day 5 by angiography; outline: as §3
# [10] = target: Vascular endothelial growth factor receptor 2 (Danio rerio) (UniProt Q5GIT4); experiment: Inhibition of VEGFR2-mediated regenerative angiogenesis in adult zebrafish tail fin distal vessel at 500 nM treated for 3 days post 5 days of amputation period measured on day 8 by angiography; outline: as §3
# [11] = target: Vascular endothelial growth factor receptor 2 (Danio rerio) (UniProt Q5GIT4); experiment: Inhibition of VEGFR2-mediated regenerative angiogenesis in adult zebrafish tail fin proximal vessel at 500 nM treated for 3 days post 5 days of amputation period measured on day 8 by angiography; outline: as §3
# [12] = target: Vascular endothelial growth factor receptor 2 (Danio rerio) (UniProt Q5GIT4); experiment: Inhibition of VEGFR2-mediated regenerative angiogenesis in adult zebrafish tail fin assessed as amount of tissue regeneration at 500 nM measured on day 7 post treatment by angiography; type: tissue-based; outline: as §3
# [13] = target: Vascular endothelial growth factor receptor 2 (Danio rerio) (UniProt Q5GIT4); experiment: Inhibition of VEGFR2-mediated regenerative angiogenesis in adult zebrafish tail fin assessed as amount of tissue regeneration at 500 nM measured on day 14 post treatment by angiography; type: tissue-based; outline: as §3
# [14] = target: Vascular endothelial growth factor receptor 2 (Danio rerio) (UniProt Q5GIT4); experiment: Inhibition of VEGFR2-mediated regenerative angiogenesis in adult zebrafish tail fin at 500 nM treated for 3 days measured after 4 days of drug washout by angiography; outline: as §3
# [15] = target: Vascular endothelial growth factor receptor 2 (Danio rerio) (UniProt Q5GIT4); experiment: Inhibition of VEGFR2-mediated regenerative angiogenesis in adult zebrafish tail fin assessed as reduction of plexus formation at 500 nM treated for 3 days measured after 4 days of drug washout by angiography; outline: as §3
# [16] = target: Vascular endothelial growth factor receptor 2 (Danio rerio) (UniProt Q5GIT4); experiment: Inhibition of VEGFR2-mediated regenerative angiogenesis in adult zebrafish tail fin assessed as decrease in tissue regeneration at 500 nM after 5 days by angiography; type: tissue-based; outline: as §3
# [17] = target: Vascular endothelial growth factor receptor 2 (Danio rerio) (UniProt Q5GIT4); experiment: Effect on VEGFR2-mediated axonal outgrowth in adult zebrafish tail fin at 500 nM after 5 days by zn-12 staining-based immunohistochemistry
# Outline: (§4)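 Fins fixed overnight at 4 °C in Dent's fixative, dehydrated in a methanol series, re-fixed in 4% paraformaldehyde for 2-24 h, then permeabilized in acetone at -20 °C for 20 min and blocked 1 h at 37 °C. Primary antibody zn-12, zns-5 or B-4 (smooth muscle actin) at 1:50-1:200 overnight at 4 °C; Cy2/Cy3 secondary at 1:200.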
# [18] = target: Vascular endothelial growth factor receptor 2 (Danio rerio) (UniProt Q5GIT4); experiment: Effect on VEGFR2-mediated bone tissue regeneration in adult zebrafish tail fin at 500 nM after 5 days by zns-5 staining-based immunohistochemistry; outline: as §4
# [19] = target: Vascular endothelial growth factor receptor 2 (Danio rerio) (UniProt Q5GIT4); experiment: Inhibition of VEGFR2-mediated regenerative angiogenesis in adult zebrafish tail fin assessed disruption of actin filament at 500 nM measured after 1 week or recovery post amputation by immunohistochemistry
# [20] = target: Vascular endothelial growth factor receptor 2 (Danio rerio) (UniProt Q5GIT4); experiment: Inhibition of VEGFR2-mediated regenerative angiogenesis in adult zebrafish tail fin assessed disruption of actin filament at 500 nM after 14 days by immunohistochemistry
# [21] = target: Vascular endothelial growth factor receptor 2 (Danio rerio) (UniProt Q5GIT4); experiment: Inhibition of VEGFR2-mediated regenerative angiogenesis in wild type adult zebrafish tail fin vessel assessed as vascularization of newly generated tissues at 100 nM measured on day 3 post treatment by angiography; type: tissue-based; set-up: scale not given: the % may be the effect or the level left; outline: as §2
# [22] = target: Vascular endothelial growth factor receptor 2 (Danio rerio) (UniProt Q5GIT4); experiment: Inhibition of VEGFR2-mediated regenerative angiogenesis in PLCgamma1y10 gene-deficient adult zebrafish tail fin vessel assessed as vascularization of newly generated tissues at 100 nM measured on day 3 post treatment by angiography; type: tissue-based; set-up: scale not given: the % may be the effect or the level left; outline: as §2
# [23] = target: Vascular endothelial growth factor receptor 2 (Danio rerio) (UniProt Q5GIT4); experiment: Inhibition of VEGFR2-mediated regenerative angiogenesis in clom39-positive heterozygous adult zebrafish tail fin vessel assessed as vascularization of newly generated tissues at 100 nM measured on day 3 post treatment by angiography; type: tissue-based; set-up: scale not given: the % may be the effect or the level left; outline: as §2
# Danio rerio [24] = species: Danio rerio; experiment: Decrease in VEGFR2 gene expression in adult zebrafish tail fin at 500 nM after 3 days by real-time PCR analysis
# Danio rerio [25] = species: Danio rerio; experiment: Decrease in VEGFR2 gene expression in adult zebrafish tail fin at 500 nM up to 2 days by in-situ hybridization assay
# [26] = target: Vascular endothelial growth factor receptor 2 (Danio rerio) (UniProt Q5GIT4); experiment: Inhibition of VEGFR2-mediated VEGFA mRNA expression in adult zebrafish tail fin at 500 nM after 1.5 days by in-situ hybridization assay
# Danio rerio [27] = species: Danio rerio; experiment: Decrease in FGFR1 mRNA expression in adult zebrafish tail fin at 500 nM measured on day 2 post treatment by in-situ hybridization assay
# [28] = target: Vascular endothelial growth factor receptor 2 (Danio rerio) (UniProt Q5GIT4); experiment: Inhibition of VEGFR2-mediated shh mRNA expression in adult zebrafish tail fin at 500 nM measured on day 2 post treatment by in-situ hybridization assay
# [29] = target: Vascular endothelial growth factor receptor 2 (Danio rerio) (UniProt Q5GIT4); experiment: Inhibition of VEGFR2-mediated msxb mRNA expression in adult zebrafish tail fin at 500 nM measured on day 2 post treatment by in-situ hybridization assay
# Danio rerio [30] = species: Danio rerio; experiment: Decrease in VEGFR2 gene expression in adult zebrafish tail fin at 500 nM treated for 3 days measured on day 4 following drug washout by real-time PCR analysis
# Danio rerio [31] = species: Danio rerio; experiment: Decrease in VEGFR2 gene expression in adult zebrafish tail fin at 500 nM treated for 3 days measured on day 5 following drug washout by real-time PCR analysis
# Danio rerio [32] = species: Danio rerio; experiment: Effect on ephrinB2a mRNA expression in adult zebrafish tail fin at 500 nM treated for 3 days measured on day 5 following drug washout by real-time PCR analysis
# Danio rerio [33] = species: Danio rerio; experiment: Effect on semaphorin3aa mRNA expression in adult zebrafish tail fin at 500 nM treated for 3 days measured on day 5 following drug washout by real-time PCR analysis
# [34] = target: Vascular endothelial growth factor receptor 2 (Danio rerio) (UniProt Q5GIT4); experiment: Effect on VEGFR2-mediated VEGFA mRNA expression in adult zebrafish tail fin at 500 nM treated for 3 days measured on day 5 following drug washout by real-time PCR analysis
# Chain of Vascular endothelial growth factor receptor 2 (Danio rerio) (Q5GIT4 whole entry, the tested form may be a part): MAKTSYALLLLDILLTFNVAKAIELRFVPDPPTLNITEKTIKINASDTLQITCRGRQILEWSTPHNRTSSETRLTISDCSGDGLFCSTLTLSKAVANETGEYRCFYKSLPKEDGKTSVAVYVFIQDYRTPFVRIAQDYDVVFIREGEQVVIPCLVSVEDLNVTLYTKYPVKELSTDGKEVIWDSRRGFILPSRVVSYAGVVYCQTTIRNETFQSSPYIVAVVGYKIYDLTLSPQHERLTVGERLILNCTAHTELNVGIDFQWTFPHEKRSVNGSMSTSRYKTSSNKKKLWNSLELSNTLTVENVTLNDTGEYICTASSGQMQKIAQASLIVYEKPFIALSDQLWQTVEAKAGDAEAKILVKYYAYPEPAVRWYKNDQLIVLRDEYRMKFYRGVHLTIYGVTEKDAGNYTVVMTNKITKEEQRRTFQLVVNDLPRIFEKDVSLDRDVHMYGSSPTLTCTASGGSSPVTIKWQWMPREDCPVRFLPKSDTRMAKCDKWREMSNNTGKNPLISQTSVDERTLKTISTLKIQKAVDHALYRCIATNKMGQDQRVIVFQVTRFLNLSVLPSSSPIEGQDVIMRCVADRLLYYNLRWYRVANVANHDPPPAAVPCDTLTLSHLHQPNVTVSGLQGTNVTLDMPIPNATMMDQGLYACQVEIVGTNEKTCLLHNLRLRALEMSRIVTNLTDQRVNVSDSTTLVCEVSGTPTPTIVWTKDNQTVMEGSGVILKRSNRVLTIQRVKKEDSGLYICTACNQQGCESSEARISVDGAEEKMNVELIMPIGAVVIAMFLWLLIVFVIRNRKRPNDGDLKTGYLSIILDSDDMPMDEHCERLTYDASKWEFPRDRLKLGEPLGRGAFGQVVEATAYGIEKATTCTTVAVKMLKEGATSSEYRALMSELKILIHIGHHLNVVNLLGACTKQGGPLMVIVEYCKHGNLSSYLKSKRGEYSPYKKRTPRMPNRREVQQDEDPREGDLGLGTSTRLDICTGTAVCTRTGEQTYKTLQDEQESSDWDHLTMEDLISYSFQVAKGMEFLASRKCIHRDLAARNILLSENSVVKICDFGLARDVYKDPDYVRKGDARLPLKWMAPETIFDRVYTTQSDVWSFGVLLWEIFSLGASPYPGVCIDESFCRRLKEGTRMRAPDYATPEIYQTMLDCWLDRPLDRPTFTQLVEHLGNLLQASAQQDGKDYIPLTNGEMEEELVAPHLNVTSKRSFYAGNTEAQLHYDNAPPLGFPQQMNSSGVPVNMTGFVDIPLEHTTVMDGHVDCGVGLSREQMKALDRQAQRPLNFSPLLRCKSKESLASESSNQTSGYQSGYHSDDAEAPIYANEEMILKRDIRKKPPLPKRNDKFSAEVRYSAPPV
compound,measurement,setting,value
CCN(CC)CCNC(=O)c1c(C)[nH]c(/C=C2\C(=O)Nc3ccc(Cl)cc32)c1C,inhibition,[1],Active
same,inhibition,[2],Active
O=C(Nc1cccc(C(F)(F)F)c1)c1ccccc1NCc1ccncc1,inhibition,[3],Active
Cc1cc(C)c(/C=C2\C(=O)Nc3ccccc32)[nH]1,inhibition,[4],inactive
Clc1ccc(Nc2nnc(Cc3ccncc3)c3ccccc23)cc1,Activity,[5],30%
same,inhibition,[6],Active
same,inhibition,[7],Active
same,inhibition,[8],Active
same,inhibition,[9],inactive
same,inhibition,[10],Active
same,inhibition,[11],inactive
same,regenerated tissue length,[12],800 µm
same,regenerated tissue length,[13],800 µm
same,inhibition,[14],inactive
same,inhibition,[15],Active
same,inhibition,[16],Active
same,Activity,[17],inactive
same,Activity,[18],inactive
same,inhibition,[19],Active
same,inhibition,[20],inactive
same,Activity,[21],50%
same,Activity,[22],30%
same,Activity,[23],50%
same,inhibition,Danio rerio [24],Active
same,inhibition,Danio rerio [25],Active
same,inhibition,[26],inactive
same,inhibition,Danio rerio [27],inactive
same,inhibition,[2],Active
same,inhibition,[28],inactive
same,inhibition,[29],inactive
same,inhibition,Danio rerio [30],inactive
same,inhibition,Danio rerio [31],inactive
same,Activity,Danio rerio [32],inactive
same,Activity,Danio rerio [33],inactive
same,Activity,[34],inactive

# From ChEMBL document CHEMBL1221183, “Chemical modulation of receptor signaling inhibits regenerative angiogenesis in adult zebrafish” (Nat Chem Biol, 2006)
